# Compound activity: PubChem, several laboratories
# TAAR1 antagonist: human TAAR1 antagonists, primary screen, Fluo-8 calcium fluorescence, CHO RD-HGA16 cells; antagonist; inhibition, % at 3 µM; hit rate 1.5% among 360,000; Trace amine-associated receptor 1 (Homo sapiens), Q96RJ0;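 active = inhibition above a per-plate cutoff, the mean inhibition of test compounds on that plate plus 3 SD, cut at about 49% in these data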
# Target sequence (Q96RJ0 whole entry, looked up): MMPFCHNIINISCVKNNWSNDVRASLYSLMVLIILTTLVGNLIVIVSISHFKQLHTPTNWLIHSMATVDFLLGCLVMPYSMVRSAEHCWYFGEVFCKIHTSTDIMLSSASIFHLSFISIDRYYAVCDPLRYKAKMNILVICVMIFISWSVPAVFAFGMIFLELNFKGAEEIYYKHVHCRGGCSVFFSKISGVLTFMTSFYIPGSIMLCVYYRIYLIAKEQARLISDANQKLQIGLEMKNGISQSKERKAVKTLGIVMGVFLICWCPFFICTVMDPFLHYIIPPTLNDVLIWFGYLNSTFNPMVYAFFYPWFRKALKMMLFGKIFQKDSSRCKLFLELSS
#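 Material: RD-HGA16 CHO cells with stable hTAAR1 and Gα16; Dosing: single nominal final test compound concentration of 3 µM; Schedule: seeding 17-24 h prior, 75-min 37 °C, 30-min RT dye loading; Detection: kinetic Fluo-8 calcium fluorescence measurement; Measure: % inhibition from peak post-agonist over basal fluorescence ratio; Benchmarks: vehicle and agonist controls.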
# TAAR1 ag: human TAAR1 agonists, primary screen, Fluo-8 calcium fluorescence, CHO RD-HGA16 cells; Trace amine-associated receptor 1 (Homo sapiens), Q96RJ0; vehicle wells 0%, saturating PEA agonist 100%; activation, % at 3 µM; hit rate 0.99% among 360,000;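 active = activation above the mean activation of all test compounds in the run plus 3 SD, cut at about 38% in these data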
#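 Repeats: no replicates (n 1) | Material: CHO-derived RD-HGA16 cells with stable Gα16 and human TAAR1 | Technique: Kinetic Fluo-8 calcium fluorescence | Schedule: 17-24 h seeding, 75 min 37 °C dye, 30 min RT | Evaluation: % activation from peak over basal fluorescence ratio, DMSO-to-PEA scaled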
# OX1R antag-1: antagonists of human orexin 1 receptor (OX1R). OX1R-expressing cells, FRET antagonist read-out. Orexin/Hypocretin receptor type 1 (Homo sapiens), O43613. AID 485270, 2010. hit rate 1.8% among 330,000. inhibition, % at 6.6 µM; in the data active = inhibition mostly above about 38%, no sharp cut-off; inactive = mostly below about 40%
# OX1R antag-2: OX1R (HCRTR1) antagonists, primary screen, fluorescence, CHO/OX1R cells, Fluo-8 calcium, orexin A; Orexin/Hypocretin receptor type 1 (Homo sapiens), O43613; Fluo-8 calcium fluorescence; inhibition, % at 5 µM; hit rate 0.43% among 330,000;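 active = inhibition above its plate's threshold, mean inhibition of all tested compounds on the plate plus 3 SD, cut at about 37% in these data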
# NTR1 agonist: agonists of human NTR1, primary screen, imaging, U2OS cells, beta-arrestin-GFP, high content; Neurotensin receptor type 1 (Homo sapiens), P30989; NTR1-U2OS beta-arrestin-GFP spot imaging, agonist mode; activation, % at 20 µM; hit rate 0.17% among 330,000; AID 493036, 2011;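 active = activation at or above 40% of the spot to cytoplasm intensity ratio, with at least 20 cells analyzed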
# CHO parental Ca: ATP-evoked calcium signal inhibitors, parental CHO, primary screen, counter-screen for OX1R antagonist project, cell-based, fluorescence, Fluo-8 calcium dye. inhibition, % at 5.6 µM. AID 463079, 2010. parental CHO-K1, ATP-induced calcium, Fluo-8 fluorescence. hit rate 0.63% among 330,000;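 active = inhibition above that plate's mean sample inhibition plus 3 SD, cut at about 26% in these data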
#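 Test system: untransfected parental CHO cell line. Compound: one dose, 5.6 µM nominal. Detection: intracellular calcium via Fluo-8 no-wash fluorescent dye. Measure: % inhibition. Benchmarks: ATP-challenged DMSO wells low, unchallenged DMSO wells high.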
# Numbers stand for hits; . = inactive; / = no result given. Shown are actives, neighbours in structure and some others; about 4% of the full set was active somewhere.
SMILES,TAAR1 antagonist,TAAR1 ag,OX1R antag-1,OX1R antag-2,NTR1 agonist,CHO parental Ca
COc1cccc2nc3cc(C)c(C)cc3nc12,.,.,68,.,.,.
O=C(/C=C/c1ccccc1)NC(=S)NNC(=O)c1ccco1,.,43,.,.,.,.
O=C(Nc1ccc(Br)cc1)c1cc([N+](=O)[O-])cc([N+](=O)[O-])c1,.,.,.,.,.,.
Fc1ccccc1NC(=S)NCCc1ccccc1,.,56.2,.,.,.,.
O=C(NNC(=O)c1ccc([N+](=O)[O-])cc1)c1ccc(Br)cc1,.,.,.,.,.,.
Cc1c(C(c2ccccc2)c2c(C)n(C)n(-c3ccccc3)c2=O)c(=O)n(-c2ccccc2)n1C,.,.,.,.,.,.
Cc1cc(C)c(C2=NOC3c4ccccc4OCC23)c(C)c1 (stereo not given),.,.,/,/,/,/
Cc1ccc(-c2noc(CSc3nnc(-c4ccncc4)n3-c3ccc(C)cc3)n2)cc1,.,.,.,.,.,.
COC(=O)[C@]12C[C@H](CC(=O)NCCC(C)C)C(=O)N(CCC3=CCCCC3)C1=C[C@H](C(C)(C)C)O[C@@H]2C,.,.,/,/,/,/
O=C(N/N=C/c1c(O)ccc2ccccc12)c1cccc(C(F)(F)F)c1,62,58,.,56,.,.
Cc1ccc(NC(=O)/C(=C\c2cccc([N+](=O)[O-])c2)NC(=O)c2cccs2)cc1,.,.,51.8,.,.,.
CC(c1ccccc1C(O)c1ccccc1)N(C)C (stereo not given),.,.,.,.,.,.
COc1cccc(NC(=O)CSc2nc3ccccc3n2C)c1,.,.,57.4,.,.,.
COc1cc(/C=C/CN2CCC(C(=O)NC(c3ccc(F)cc3)c3ccc4ccccc4n3)CC2)ccc1OC(C)=O (stereo not given),.,48.9,/,/,/,/
Cc1ccc(C(C[N+](=O)[O-])n2nc(C)cc2C)cc1 (stereo not given),.,.,.,.,51.2,.
CCOC(=O)C(NC(C)=O)(N1CCOCC1)C(F)(F)F (stereo not given),/,/,.,.,.,.
O=C(NNc1ccc(Cl)cc1)c1c(F)cccc1Cl,.,.,.,.,.,.
COc1ccc(S(=O)(=O)N(C)CC(=O)NCCc2ccccc2)cc1OC,.,.,.,.,.,.
COc1ccc(CNC(=O)Nc2nc(C(N)Cc3ccc(Cl)cc3)cs2)cc1 (stereo not given),66,50,/,/,/,/
COc1ccc(N(C=O)C(C(=O)Nc2c(C)cccc2C)c2ccccc2)cc1 (stereo not given),.,.,.,.,.,.
CCn1c(O)c(N=NC(=O)CNC(=O)c2ccco2)c2ccccc21,.,.,.,.,.,.
O=C(NCc1cccc(C(F)(F)F)c1)c1cccc2c1C(=O)c1ccc(N3CCC(Cc4ccccc4)CC3)cc1S2(=O)=O,/,/,.,.,.,.
O=C(NCc1ccncc1)c1ccc(OCc2ccccc2)cc1,.,.,.,.,/,.
Cc1ccc(Nc2nc(NCCO)c3ccccc3n2)cc1C,.,39,.,.,.,.
Cc1ccc(NC(=O)N2CCc3ccccc3C2)cc1C,.,.,/,/,.,/
SMILES,TAAR1 antagonist,TAAR1 ag,OX1R antag-1,OX1R antag-2,NTR1 agonist,CHO parental Ca
COC(=O)c1ccc2nc(-c3ccc(OC)c(OC)c3)c(Cc3ccccc3C(F)(F)F)n2c1,.,.,/,/,/,/
Cc1ccsc1-c1nc(CSCC(=O)N2CCN(c3ccccc3)CC2)c(C)o1,.,.,37.8,.,.,.
COC(=O)c1ccccc1S(=O)(=O)NC(=O)[C@H]1O[C@@H](n2ccc(=O)[nH]c2=O)[C@H](O)[C@@H]1O,.,.,/,/,/,/
Nc1ccn([C@@H]2O[C@H](C(=O)N[C@H](Cc3ccccc3)C(=O)N3CCC(F)(F)CC3)[C@@H](O)[C@H]2O)c(=O)n1,.,.,/,/,/,/
CCN(CC(=O)Nc1ccc(NC(C)=O)cc1)C(=O)Cc1ccc(Cl)c(Cl)c1,.,.,/,/,.,/
CCCCn1c(NC(=O)c2ccccc2Cl)c(C#N)c2nc3ccccc3nc21,.,.,59,.,.,.
CC(=O)Nc1ccc(S(=O)(=O)N(Cc2cccnc2)Cc2cc3ccccc3[nH]c2=O)cc1,60.8,.,.,.,.,.
CN(NS(=O)(=O)c1ccc(Cl)cc1)c1nc(C(F)(F)F)nc2ccccc12,.,.,55,.,.,.
Cc1cc(Cl)ccc1OCC(=O)Nc1ccccc1NS(=O)(=O)c1cccs1,.,.,41,.,.,.
COc1ccc(C(=O)/C=C/c2cn(CC(O)CN3CCOCC3)c3ccccc23)cc1 (stereo not given),/,/,.,.,/,.
O=[N+]([O-])c1ccc(N2CCNCC2)c(S(=O)(=O)N2CCOCC2)c1,.,.,.,.,.,.
COC(=O)C1=C(C)N(Cc2cccc(C(F)(F)F)c2)C(=NCc2ccc3c(c2)OCO3)NC1c1ccccc1C(F)(F)F (stereo not given),.,.,/,/,/,/
CN(C)c1ccc(C=Cc2nccc3ccccc23)cc1,.,.,/,/,/,/
Cc1ccc(CNC(=O)c2oc3ccc(S(=O)(=O)N4CCC5(CC4)OCCO5)cc3c2C)cc1,57,.,.,.,.,.
O=C(CN1C(=O)c2cccc3cccc(c23)C1=O)NCCCO,.,.,57,.,.,.
O=C(COC(=O)c1ccccc1NC(=O)c1ccco1)Nc1ccc2c(c1)OCO2,.,.,72,.,.,.
C=CCNc1nc2c(c(=O)n(C)c(=O)n2C)n1Cc1ccc(F)cc1,.,.,.,.,.,40.1
Cc1cccn2c(=O)c3cc(C(=O)NCCN4CCOCC4)c(=N)n(CCN4CCOCC4)c3nc12,.,.,53,.,.,.
CSc1ccc(S(=O)(=O)NCC(=O)OC2CCOC2=O)cc1[N+](=O)[O-] (stereo not given),.,.,66,.,.,.
O=C(Nc1ncc([N+](=O)[O-])s1)c1cccc([N+](=O)[O-])c1,.,.,39,.,.,.
O=C1/C(=C/c2cccs2)SC(=S)N1CCC(=O)N1CCCCC1CCO (stereo not given),.,.,48.3,.,.,.
CC1C(=O)N2CCCc3cc(S(=O)(=O)N(C)CCC#N)cc1c32 (stereo not given),.,.,.,.,.,.
O=C(NCc1cccc(CNC(=O)C(=O)NCc2ccco2)c1)C(=O)NCc1ccco1,.,.,.,.,.,33
CCC(=O)OCCn1c(=O)c2cc3c(=O)n(CCOC(=O)CC)c(=O)c3cc2c1=O,.,.,.,.,.,.
C[C@@H]1CN(c2ccc(N3CCNC[C@@H]3C)cc2C#N)C[C@H](C)O1,.,.,/,/,/,/
CCOc1ccccc1CN1C(=O)NC2(CCCCCC2)C1=O,.,.,.,.,.,.
O=C(NCc1ccco1)c1cccn2c(=O)c3sccc3nc12,.,.,42,.,.,.
